Results collected from several papers.
Compare with care: the assays were run in different laboratories.
KIT V559D: Mast/stem cell growth factor receptor Kit (KIT, Homo sapiens, UniProt P10721, V559D)
KIT D816H: Mast/stem cell growth factor receptor Kit (KIT, Homo sapiens, UniProt P10721, D816H)
KIT L576P: Mast/stem cell growth factor receptor Kit (KIT, Homo sapiens, UniProt P10721, L576P)
KIT autoinhibited: Mast/stem cell growth factor receptor Kit, autoinhibited (KIT, Homo sapiens, UniProt P10721)
KIT: Mast/stem cell growth factor receptor Kit (KIT, Homo sapiens, UniProt P10721)
KIT A829P: Mast/stem cell growth factor receptor Kit (KIT, Homo sapiens, UniProt P10721, A829P)
KIT V559D/V654A: Mast/stem cell growth factor receptor Kit (KIT, Homo sapiens, UniProt P10721, V559D/V654A)
KIT T670I/V559D: Mast/stem cell growth factor receptor Kit (KIT, Homo sapiens, UniProt P10721, T670I/V559D)

Structure (SMILES)	target	test	conditions	remaining binding
COc1cnc(Nc2cccc(S(N)(=O)=O)c2)nc1N1CCN(c2ccccc2)C(=O)C1	KIT V559D	binding, competition with immobilised ligand	1 µM	98%
O=C(c1ccc(Nc2ncc(Cl)c(-c3ccc(Cl)s3)n2)cc1)N1CCC(N2CCCC2)CC1	KIT V559D	binding, competition with immobilised ligand	1 µM	0.05%
N[C@H]1CCN(c2nccc(-c3cnn4ncccc34)n2)C1	KIT D816H	binding	1 µM	64%
CCN1CCN(Cc2ccc(C(=O)Nc3ccc(C)c(Oc4ccc5c(c4)CC(=O)N5)c3)cc2C(F)(F)F)CC1	KIT L576P	binding, competition with immobilised ligand	1 µM	2.9%
O=C(NCCCN1CCOCC1)c1ccc(Nc2ncc(Cl)c(-c3ccc(Cl)s3)n2)cc1	KIT autoinhibited	binding, competition with immobilised ligand	1 µM	31%
CNC(=O)[C@@H]1CC[C@@H](n2c(-c3ccc4cnccc4c3)nc3ccc(C(=O)NCc4cccc(C(N)=O)c4)cc32)C1	KIT D816H	binding, competition with immobilised ligand	1 µM	100%
c1cncc(-c2cccc(Nc3nccc(NC4CCCCC4)n3)c2)c1	KIT V559D	binding, competition with immobilised ligand	10 µM	1.2%
O=S(=O)(NC1CCC(c2cc(F)ccc2F)(S(=O)(=O)c2ccc(Cl)cc2)CC1)C(F)(F)F (stereo not shown)	KIT L576P	cell-free assay, competition with immobilised ligand	1 µM	100%
Nc1ncc2c(n1)-c1c([nH]c3ccc(C#CC4CC4)cc13)CCCC2	KIT D816H	binding, competition with immobilised ligand	1 µM	89%
C[C@@H](c1ccc(-n2cnc3c(N)ncnc32)cc1)N1CCc2nn(C)c(Cc3ccccc3)c2C1=O	KIT	binding, competition with immobilised ligand	0.1 µM	38%
CC(=O)N1CCC(c2ccc(C(=O)NC(=N)N)cc2C(F)(F)F)CC1	KIT A829P	cell-free assay, competition with immobilised ligand	1 µM	100%
O=C(c1ccc(Nc2ncc(Cl)c(-c3cc4ccccc4s3)n2)cc1)N1CCC(N2CCCC2)CC1	KIT D816H	binding, competition with immobilised ligand	1 µM	22%
CN(C)c1nccc(-c2cnc3ncccn23)n1	KIT A829P	binding	1 µM	54%
O=C(Nc1c[nH]nc1C(=O)NC1CCNCC1)c1cc(F)cc(F)c1	KIT V559D/V654A	binding, competition with immobilised ligand	1 µM	100%
CN(c1nccc(-c2cnn3ncccc23)n1)C1CC1	KIT D816H	binding	1 µM	83%
O=C(NS(=O)(=O)c1ccc(NCC2CCOCC2)c([N+](=O)[O-])c1)c1ccc(N2CCN(Cc3ccc(C(F)(F)F)cc3-c3ccc(Cl)cc3)CC2)cc1Oc1cnc2[nH]ccc2c1	KIT autoinhibited	cell-free assay, competition with immobilised ligand	1 µM	100%

Structure (SMILES)	target	test	conditions	remaining binding
COc1ccnn2ncc(-c3ccnc(N(C)C)n3)c12	KIT A829P	binding	1 µM	85%
O=C(NCCCN1CCOCC1)c1ccc(Nc2nccc(-c3cc4ccccc4s3)n2)cc1	Mast/stem cell growth factor receptor Kit (KIT, Homo sapiens, UniProt P10721, D816V)	binding, competition with immobilised ligand	1 µM	16%
FC(F)(F)c1ccc2c(c1)nc(-c1cccnc1)n2C1CC1	KIT V559D	cell-free assay, competition with immobilised ligand	1 µM	100%
O=C(NCC1CCOCC1)c1n[nH]cc1NC(=O)c1c(F)cccc1F	KIT T670I/V559D	binding, competition with immobilised ligand	1 µM	100%
O=C(c1ccc(Nc2nccc(-c3cc4ccccc4s3)n2)cc1)N1CCC(N2CCCC2)CC1	KIT V559D/V654A	binding, competition with immobilised ligand	1 µM	63%
CNC(=O)Nc1ccc2c(c1)[C@@]1(CC2)OC(=O)N(CC(=O)N(Cc2ccc(F)cc2)[C@@H](C)C(F)(F)F)C1=O	KIT V559D	cell-free assay, competition with immobilised ligand	1 µM	100%
CN(CCCC(F)(F)F)c1nccc(-c2cnn3ncccc23)n1	KIT T670I/V559D	binding	1 µM	100%
CCS(=O)(=O)c1cc2cc(C[C@](O)(CC(C)(C)c3ccc(F)cc3C(N)=O)C(F)(F)F)[nH]c2cn1	KIT L576P	cell-free assay, competition with immobilised ligand	1 µM	83%
COc1cnc(Nc2cccc(S(N)(=O)=O)c2)nc1N1CCN(c2ccccc2)CC1	KIT T670I/V559D	binding, competition with immobilised ligand	1 µM	97%
C=CC(=O)N1CCC(C(=O)NCC(=O)N2CCN(c3nc(-c4cnc(N)nc4C(F)F)nc(N4CCOCC4)n3)CC2)CC1	KIT V559D	binding, competition with immobilised ligand	1 µM	78%
C[C@@H]1CCN(c2nccc(-c3cnn4ncccc34)n2)C1	KIT A829P	binding	1 µM	85%
CC1=C(C#N)[C@@H](c2ccc3[nH]nc(C)c3c2)C(C#N)=C(c2ccc(Cl)cc2)N1	KIT D816H	cell-free assay, competition with immobilised ligand	1 µM	84.3%
CN(C)c1ncc(F)c(-c2cnn3ncccc23)n1	KIT	binding	1 µM	100%
Cc1cnc(Nc2ccc(C(=O)N3CCC(N4CCCC4)CC3)cc2)nc1-c1cc2ccccc2s1	KIT	binding, competition with immobilised ligand	1 µM	4.5%
COc1ccc2c(c1)O[C@H](c1ccc(OC)c(OC)c1)C[C@@H]2NC(=O)C1(c2ccc3c(c2)OC(F)(F)O3)CC1	KIT	cell-free assay, competition with immobilised ligand	1 µM	100%
